# Test results reported in ChEMBL document CHEMBL1126904, “Inhibitors of cholesterol biosynthesis. 1. 3,5-Dihydroxy-7-(N-imidazolyl)-6-heptenoates and -heptanoates, a novel series of HMG-CoA reductase inhibitors” (J Med Chem, 1993).
# How the values were obtained:
# [1] = target: T1, 3-hydroxy-3-methylglutaryl-coenzyme A reductase (Rattus norvegicus, UniProt P51639); assay: Inhibitory activity against washed rat liver microsomal HMG-CoA reductase (HMGR)
# T1 sequence (P51639 whole entry): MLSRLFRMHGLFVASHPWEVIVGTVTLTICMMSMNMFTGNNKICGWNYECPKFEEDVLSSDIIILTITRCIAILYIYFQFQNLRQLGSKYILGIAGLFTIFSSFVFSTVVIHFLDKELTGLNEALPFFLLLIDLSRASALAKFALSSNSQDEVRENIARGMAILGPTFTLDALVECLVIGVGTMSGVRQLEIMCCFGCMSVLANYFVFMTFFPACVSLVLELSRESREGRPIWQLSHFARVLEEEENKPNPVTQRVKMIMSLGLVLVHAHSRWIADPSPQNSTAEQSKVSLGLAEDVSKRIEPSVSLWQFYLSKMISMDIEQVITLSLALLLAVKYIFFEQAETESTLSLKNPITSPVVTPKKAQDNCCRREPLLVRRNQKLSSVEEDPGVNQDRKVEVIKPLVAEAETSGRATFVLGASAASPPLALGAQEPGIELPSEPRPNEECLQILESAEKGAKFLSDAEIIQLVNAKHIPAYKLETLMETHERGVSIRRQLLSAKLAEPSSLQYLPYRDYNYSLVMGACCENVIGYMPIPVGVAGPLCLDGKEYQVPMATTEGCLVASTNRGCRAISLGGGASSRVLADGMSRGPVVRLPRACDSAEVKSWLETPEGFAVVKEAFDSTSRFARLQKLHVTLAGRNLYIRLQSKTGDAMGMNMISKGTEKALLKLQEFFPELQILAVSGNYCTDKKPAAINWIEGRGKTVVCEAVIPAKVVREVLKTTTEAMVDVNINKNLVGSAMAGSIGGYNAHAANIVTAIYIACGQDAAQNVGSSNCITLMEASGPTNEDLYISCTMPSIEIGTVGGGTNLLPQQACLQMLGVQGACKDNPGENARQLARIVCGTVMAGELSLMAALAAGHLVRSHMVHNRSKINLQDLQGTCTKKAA
# Procedure, shortened: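 Male Wistar rats (100–120 g) on reversed light cycle, killed at 0800 h; washed liver microsomes (10000g then 105000g spins, 4 °C) in buffer A (50 mM K phosphate pH 7.4, 250 mM NaCl, 10 mM EDTA, 1 mM DTT). Enzyme+inhibitor preincubated 10 min 37 °C; NADPH-regenerating system plus [3-14C]HMG-CoA added; HCl stop, lactonization, anion-exchange isolation of [14C]mevalonate, scintillation. Five concentrations, duplicate, ≥2 occasions; pravastatin reference.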
# [2] = Partition coefficient (logD7.4); type: physicochemical; details: octanol/water, pH 7.4
# Procedure, shortened: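 log D by HPLC in n-octanol–water: compound dissolved in pH 7.4 aqueous borax-phosphate buffer saturated with n-octanol, eluted through a column of n-octanol physically bonded to fractionated hyflosuperpel.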
# [3] = system: HepG2; assay: Tested for ability to inhibit the incorporation of [14C]- acetate in to cholesterol in HepG2 cells; type: functional, cell-based; details: Homo sapiens
# Procedure, shortened: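 HepG2 cells in MEM + 10% fetal calf serum to 80% confluency, switched to serum-free MEM; inhibitor and sodium [14C]acetate added together, 3 h. Saponified, petroleum ether extract; [14C]cholesterol separated by reverse-phase HPLC and measured by radioactivity flow monitor. At least five concentrations, triplicate, run twice; lovastatin standard.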
IC50 [1] [nM],logD [2],IC50 [3] [nM],SMILES
43,,,Cc1ccc(-c2nc(C(F)(F)F)n(CC[C@@H](O)C[C@@H](O)CC(=O)O)c2-c2ccc(F)cc2)cc1
> 1000,,,O=C(O)C[C@H](O)C[C@H](O)CCn1c(C(F)(F)F)nc(-c2ccc(F)cc2)c1-c1cccnc1
135,,,COc1cccc(-c2c(-c3ccc(F)cc3)nc(C(F)(F)F)n2CC[C@@H](O)C[C@@H](O)CC(=O)O)c1
418,,,COc1ccc(-c2c(-c3ccc(F)cc3)nc(C(F)(F)F)n2CC[C@@H](O)C[C@@H](O)CC(=O)O)cc1
215,,,O=C(O)C[C@H](O)C[C@H](O)CCn1c(C(F)(F)F)nc(-c2ccc(F)cc2)c1-c1cccs1
29,,,Cc1cccc(-c2nc(C(F)(F)F)n(CC[C@@H](O)C[C@@H](O)CC(=O)O)c2-c2ccc(F)cc2)c1
74,,,Cc1cccc(-c2c(-c3ccc(F)cc3)nc(C(F)(F)F)n2CC[C@@H](O)C[C@@H](O)CC(=O)O)c1
200,,,O=C(O)C[C@H](O)C[C@H](O)CCn1c(C(F)(F)F)nc(-c2ccc(C(F)(F)F)cc2)c1-c1ccc(F)cc1
> 1000,,,O=C(O)C[C@H](O)C[C@H](O)CCn1c(C(F)(F)F)nc(-c2ccc(F)cc2)c1-c1ccc(C(F)(F)F)cc1
68,,,COc1ccc(-c2nc(C(F)(F)F)n(CC[C@@H](O)C[C@@H](O)CC(=O)O)c2-c2ccc(F)cc2)cc1
64,,,O=C(O)C[C@H](O)C[C@H](O)CCn1c(C(F)(F)F)nc(-c2cccs2)c1-c1ccc(F)cc1
750,,,Cc1ccc(-c2c(-c3ccc(F)cc3)nc(C(F)(F)F)n2CC[C@@H](O)C[C@@H](O)CC(=O)O)cc1
38,,,Cc1cc(C)cc(-c2c(-c3ccc(F)cc3)nc(C(F)(F)F)n2CC[C@@H](O)C[C@@H](O)CC(=O)O)c1
17,,,O=C(O)C[C@H](O)C[C@H](O)CCn1c(C(F)(F)F)nc(-c2cccc(Cl)c2)c1-c1ccc(F)cc1
66,,,O=C(O)C[C@H](O)C[C@H](O)CCn1c(C(F)(F)F)nc(-c2cccnc2)c1-c1ccc(F)cc1
20,,,COc1cccc(-c2nc(C(F)(F)F)n(CC[C@@H](O)C[C@@H](O)CC(=O)O)c2-c2ccc(F)cc2)c1
38,,,O=C(O)C[C@H](O)C[C@H](O)CCn1c(C(F)(F)F)nc(-c2ccc(F)cc2)c1-c1ccc(F)cc1
31,,,O=C(O)C[C@H](O)C[C@H](O)CCn1c(C(F)(F)F)nc(-c2ccccc2)c1-c1ccc(F)cc1
201,,,O=C(O)C[C@H](O)C[C@H](O)CCn1c(C(F)(F)F)nc(-c2ccc(F)cc2)c1-c1ccccc1
41,,,O=C(O)C[C@H](O)C[C@H](O)CCn1c(C(F)(F)F)nc(-c2ccc(F)cc2)c1-c1cccc(Cl)c1

# More lines, now with the values behind:
SMILES,IC50 [1] [nM],logD [2],IC50 [3] [nM]
CC(C)c1c(-c2ccc(F)cc2)nc(-c2ccc(F)cc2)n1/C=C/[C@@H](O)C[C@@H](O)CC(=O)O,1,0.83,
CC(C)c1nc(-c2ccc(F)cc2)c(-c2ccc(F)cc2)n1/C=C/[C@@H](O)C[C@@H](O)CC(=O)O [listing 1 of 2 here],2,0.72,5.3
Cc1nc(-c2ccc(F)cc2)c(-c2ccc(F)cc2)n1/C=C/[C@@H](O)C[C@@H](O)CC(=O)O,> 100,,
Cc1cc(C)cc(-c2nc(C(F)(F)F)n(CC[C@@H](O)C[C@@H](O)CC(=O)O)c2-c2ccc(F)cc2)c1,24,,
Cc1cc(-c2c(-c3ccc(F)cc3)nc(C(F)(F)F)n2CC[C@@H](O)C[C@@H](O)CC(=O)O)cc(C)c1F,31,,
CC(C)c1nc(-c2ccc(F)cc2)c(-c2ccc(F)cc2)n1CC[C@@H](O)C[C@@H](O)CC(=O)O,316,,
CC(C)c1nc(-c2ccc(F)cc2)c(-c2ccc(F)cc2)n1/C=C/[C@H](O)C[C@H](O)CC(=O)O,700,,
CC(C)c1nc(-c2cccnc2)c(-c2ccc(F)cc2)n1/C=C/[C@@H](O)C[C@@H](O)CC(=O)O,1,-0.43,
CNc1cccc(-c2nc(C(C)C)n(/C=C/[C@@H](O)C[C@@H](O)CC(=O)O)c2-c2ccc(F)cc2)c1,3,-0.05,
Cc1cc(-c2nc(C(F)(F)F)n(CC[C@@H](O)C[C@@H](O)CC(=O)O)c2-c2ccc(F)cc2)cc(C)c1F,32,,
CN(C)c1nc(-c2ccc(F)cc2)c(-c2ccc(F)cc2)n1/C=C/[C@@H](O)C[C@@H](O)CC(=O)O,9,,
CC(C)c1nc(-c2ccccc2)n(-c2ccc(F)cc2)c1/C=C/[C@@H](O)C[C@@H](O)CC(=O)O,2.6,,
Cc1cc(F)ccc1-c1c(-c2ccc(F)cc2)nc(C(C)C)n1/C=C/[C@@H](O)C[C@@H](O)CC(=O)O,4,0.86,
Cc1cc(-c2c(-c3ccc(F)cc3)nc(C(C)C)n2/C=C/[C@@H](O)C[C@@H](O)CC(=O)O)cc(C)c1F,30,,
CCc1cc(-c2c(-c3ccc(F)cc3)nc(C(C)C)n2/C=C/[C@@H](O)C[C@@H](O)CC(=O)O)cc(CC)c1F,100,,
CC(C)c1nc(-c2ccc(F)cc2)c(-c2cc(Cl)cc(Cl)c2)n1/C=C/[C@@H](O)C[C@@H](O)CC(=O)O,22,,
CC(C)c1nc(-c2ccc(F)cc2)c(-c2cccc(Cl)c2)n1/C=C/[C@@H](O)C[C@@H](O)CC(=O)O,8,,
O=C(O)C[C@H](O)C[C@H](O)/C=C/n1c(C(F)(F)F)nc(-c2ccc(F)cc2)c1-c1ccc(F)cc1,13,0.73,15.8
Cc1cc(C)cc(-c2c(-c3ccc(F)cc3)nc(C(C)C)n2/C=C/[C@@H](O)C[C@@H](O)CC(=O)O)c1,56,,
CC(C)c1nc(-c2ccc(F)cc2)c(-c2ccc(F)cc2)n1/C=C/[C@@H](O)C[C@@H](O)CC(=O)O [listing 2 of 2 here],1,,2.5
CC(C)c1nc(-c2ccc(F)cc2)c(-c2ccc(F)cc2)n1/C=C/[C@H](O)C[C@@H](O)CC(=O)O,2000,,
CC(C)(C)c1nc(-c2ccc(F)cc2)c(-c2ccc(F)cc2)n1/C=C/[C@@H](O)C[C@@H](O)CC(=O)O,7,,
CC(C)c1nc(-c2cccc(S(C)(=O)=O)c2)c(-c2ccc(F)cc2)n1/C=C/[C@@H](O)C[C@@H](O)CC(=O)O,2,-0.6,
Cc1cc(-c2nc(C(C)C)n(/C=C/[C@@H](O)C[C@@H](O)CC(=O)O)c2-c2ccc(F)cc2)cc(C)c1Cl,2,2.27,0.9
